Assay results from ChEMBL document CHEMBL4715895, “Synthesis of erythro- B13 enantiomers and stereospecific action of full set of B13-isomers in MCF7 breast carcinoma cells: Cellular metabolism and effects on sphingolipids” (Bioorg Med Chem, 2021).

Tests used:
[1] = system: MCF7; test: Antiproliferative activity against human MCF7 cells assessed as growth inhibition after 48 hrs by MTT assay; format: functional, cell-based; details: MCF7, 48 h
[2] = Drug uptake in human MCF7 cells at 1 to 10 uM after 1 hr by HPLC-MS/MS analysis; format: ADME, cell-based; details: mcf7, 1 h, dose 1-10 µM
How it was run: (§1)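 MCF7 cells received 1, 5 or 10uM of each isomer for 1h or 24h as stated. Intracellular isomer levels were quantified by UHPLC-MS/MS of lipid extracts from cell pellets. Data are means ± st dev of triplicates.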

[3] = Drug metabolism in human MCF7 cells assessed as ceramidase mediated C24:1 metabolite formation after 24 hrs by UHPLC-MS/MS analysis; format: ADME, cell-based; details: mcf7, 24 h
How it was run: (§2)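 Cells were treated with 10uM of each isomer for 24h, then pellets were collected and lipids extracted. C16 and C24:1 analogs were quantified by UHPLC-MS/MS as pmol/nmol lipid phosphate, referenced against standards. Values are means ± st dev of triplicates from 3 separate experiments.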

[4] = system: MCF7; test: Antiproliferative activity against human MCF7 cells assessed as growth inhibition after 24 hrs by MTT assay; format: functional, cell-based; details: MCF7, 24 h
How it was run: (§3)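 MCF7 (RPMI 1640 with 10% FBS, 2mM L-glutamine, 37°C, 5% CO2) harvested in exponential growth, then exposed to each B13 stereoisomer for the stated time. Viable cells were quantified by MTT and expressed as % of untreated control (means ± st dev, 5 replicates). IC50 values were derived per time point.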

[5] = Drug uptake in human MCF7 cells at 1 to 10 uM after 24 hrs by HPLC-MS/MS analysis; format: ADME, cell-based; details: mcf7, 24 h, dose 1-10 µM; how it was run: as §1
[6] = system: MCF7; test: Antiproliferative activity against human MCF7 cells assessed as growth inhibition after 72 hrs by MTT assay; format: functional, cell-based; details: MCF7, 72 h; how it was run: as §3
[7] = Drug metabolism in human MCF7 cells assessed as reduction in endogenous sphingosine level at 1 to 10 uM after 24 hrs by UHPLC-MS/MS analysis; format: ADME, cell-based; details: mcf7, 24 h, dose 1-10 µM
How it was run: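 Isomers were applied at 1, 5 and 10uM for 24h. Endogenous Sph was measured in extracted pellet lipids by UHPLC-MS/MS (pmol/nmol lipid phosphate); the Cer/Sph ratio was also calculated. Values are triplicate means ± st dev versus control.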

[8] = Drug metabolism in human MCF7 cells assessed as ceramidase-mediated C16 metabolite formation at 1 to 10 uM after 24 hrs by UHPLC-MS/MS analysis; format: ADME, cell-based; details: mcf7, 24 h, dose 1-10 µM
[9] = Drug metabolism in human MCF7 cells assessed as ceramidase mediated C16 metabolite formation after 24 hrs by UHPLC-MS/MS analysis; format: ADME, cell-based; details: mcf7, 24 h; how it was run: as §2
[10] = Drug metabolism in human MCF7 cells assessed as increase in C14-ceramide metabolite formation at 10 uM after 1 hr by UHPLC-MS/MS analysis; format: ADME, cell-based; details: mcf7, 1 h
How it was run: (§4)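 After 1h of exposure to 10uM of each isomer, MCF7 pellets were extracted. Endogenous Cn-Cer and Cn-dhCer species were quantified by UHPLC-MS/MS as pmol/nmol lipid phosphate. Results are triplicate means ± st dev versus control.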

[11] = Drug metabolism in human MCF7 cells assessed as reduction in elevation of C26-ceramide metabolite formation at 10 uM after 1 hr by UHPLC-MS/MS analysis; format: ADME, cell-based; details: mcf7, 1 h; how it was run: as §4
[12] = Drug metabolism in human MCF7 cells assessed as increase in C16-ceramide metabolite formation at 10 uM after 1 hr by UHPLC-MS/MS analysis; format: ADME, cell-based; details: mcf7, 1 h; how it was run: as §4
[13] = Drug metabolism in human MCF7 cells assessed as increase in C24:1-dihydroceramide elevation at 10 uM after 1 hr by UHPLC-MS/MS analysis; format: ADME, cell-based; details: mcf7, 1 h; how it was run: as §4
[14] = Drug metabolism in human MCF7 cells assessed as increase in C26:1-dihydroceramide elevation at 10 uM after 1 hr by UHPLC-MS/MS analysis; format: ADME, cell-based; details: mcf7, 1 h; how it was run: as §4
[15] = Drugmetabolism in human MCF7 cells assessed as formation of phosphorylated free sphingoid base at 1 to 10 uM after 24 hrs by UHPLC-MS/MS analysis; format: ADME, cell-based; details: mcf7, 24 h, dose 1-10 µM
[16] = Drug metabolism in human MCF7 cells assessed as increase in C24-dihydroceramide elevation at 10 uM after 1 hr by UHPLC-MS/MS analysis; format: ADME, cell-based; details: mcf7, 1 h; how it was run: as §4
[17] = Drug metabolism in human MCF7 cells assessed as elevation of =<C18-ceramide metabolite at 10 uM after 24 hr by UHPLC-MS/MS analysis; format: ADME, cell-based; details: mcf7, 24 h
How it was run: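 Each isomer was given at 10uM to MCF7 cells for 24h. Lipid extracts of the cell pellets were profiled by UHPLC-MS/MS for Cn-Cer species, normalized to lipid phosphate (pmol/nmol). Data are means ± st dev of triplicates, compared with vehicle control (p<0.05).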

[18] = Drug metabolism in human MCF7 cells assessed as increase in C26-dihydroceramide elevation at 10 uM after 1 hr by UHPLC-MS/MS analysis; format: ADME, cell-based; details: mcf7, 1 h; how it was run: as §4

Row | IC50 [1] | Drug uptake [2] | Drug metabolism [3] | IC50 [4] | Drug uptake [5] | IC50 [6] | Drug metabolism [7] | Drug metabolism [8] | Drug metabolism [9] | Drug metabolism [10] | Drug metabolism [11] | Drug metabolism [12] | Drug metabolism [13] | Drug metabolism [14] | Drug metabolism [15] | Drug metabolism [16] | Drug metabolism [17] | Drug metabolism [18] | SMILES
1 | 13.1 µM | Active | Metabolite_Detected | 18 µM | Active | 13.5 µM | Metabolite_Detected | Metabolite_Detected | Metabolite_Detected | – | – | – | – | – | – | – | – | – | CCCCCCCCCCCCCC(=O)N[C@H](CO)[C@@H](O)c1ccc([N+](=O)[O-])cc1
2 | 35.6 µM | Active | Metabolite_Detected | 42.3 µM | Active | 37 µM | Metabolite_Detected | Metabolite_Detected | Metabolite_Detected | Metabolite_Detected | Metabolite_Detected | Metabolite_Detected | – | – | – | – | – | – | CCCCCCCCCCCCCC(=O)N[C@H](CO)[C@H](O)c1ccc([N+](=O)[O-])cc1
3 | 43.6 µM | Active | Metabolite_Detected | 54.1 µM | Active | 46.6 µM | Metabolite_Detected | Metabolite_Detected | Metabolite_Detected | – | – | – | – | – | – | – | – | – | CCCCCCCCCCCCCC(=O)N[C@@H](CO)[C@@H](O)c1ccc([N+](=O)[O-])cc1
4 | 8.08 µM | Active | Metabolite_Detected | 10.2 µM | Not Active | 9.39 µM | – | Metabolite_Detected | Metabolite_Detected | – | – | – | Metabolite_Detected | Metabolite_Detected | Metabolite_Detected | Metabolite_Detected | Metabolite_Detected | Metabolite_Detected | CCCCCCCCCCCCCC(=O)N[C@@H](CO)[C@H](O)c1ccc([N+](=O)[O-])cc1
